Screens (PubChem BioAssay)
bIAP inhibitor = blocks bovine intestinal alkaline phosphatase activity. AID 1019. inhibition, % at 20 µM. 190,000 tested, under 10 active. purified bovine IAP, CDP-star luminescence, 30 min;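 active = over 50% inhibition of intestinal alkaline phosphatase at 20 µM in the single-dose screen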
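Incubation: 30 min reaction at room temperature / Material: purified bovine intestinal alkaline phosphatase (IAP) enzyme / Input: enzyme at 1/65,000,000 dilution / Dosing: 20 µM single dose / Signal: CDP-star luminescence signal / Reagent: CDP-star chemiluminescent phosphatase substrate, 30 µM final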
hIAP block = human IAP inhibition. P09923. inhibition, % at 10 µM. purified IAP, CDP-Star luminescence, 30 min. 0.12% of 330,000 active;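 active = inhibition reaching a set limit with compound at 10 µM in the primary screen, cut at about 35% in these data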
Target sequence (P09923 whole entry, looked up): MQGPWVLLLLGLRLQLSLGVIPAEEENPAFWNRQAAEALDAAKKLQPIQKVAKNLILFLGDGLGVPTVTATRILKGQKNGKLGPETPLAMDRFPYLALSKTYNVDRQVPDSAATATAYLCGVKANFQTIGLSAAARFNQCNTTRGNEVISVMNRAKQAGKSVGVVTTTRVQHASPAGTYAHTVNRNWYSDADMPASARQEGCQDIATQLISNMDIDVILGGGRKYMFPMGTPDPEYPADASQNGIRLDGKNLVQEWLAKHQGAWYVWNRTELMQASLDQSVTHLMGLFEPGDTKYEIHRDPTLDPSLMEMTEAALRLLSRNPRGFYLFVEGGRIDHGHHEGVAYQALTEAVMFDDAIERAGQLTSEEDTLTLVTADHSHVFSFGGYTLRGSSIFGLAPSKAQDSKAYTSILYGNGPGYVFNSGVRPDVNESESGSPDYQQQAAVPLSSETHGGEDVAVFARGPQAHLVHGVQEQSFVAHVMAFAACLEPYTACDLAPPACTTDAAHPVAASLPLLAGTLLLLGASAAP
mIAP activ = mouse IAP activation; activation factor at 10 µM; 0.24% of 330,000 active; muIAP, CDP-Star luminescence, 30 min; stronger effect = higher value; 1 = vehicle-only enzyme signal, 0 = enzyme-free wells;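 active = activation factor of at least 2 at 20 µM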
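Assay system: mouse IAP enzyme / Compound: DMSO-dissolved test compounds / Timing: 30 min, room temperature / Measured by: luminescence from enzymatic CDP-Star hydrolysis / Control set: DMSO-only wells, enzyme-free buffer wells as negative control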
bIAP activator = increases bovine intestinal alkaline phosphatase activity. purified bovine IAP, CDP-star luminescence, 30 min; stronger effect = higher value; fold of DMSO-control signal, blank-subtracted. activation factor at 20 µM. 0.17% of 200,000 active. AID 1016;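 active = activation factor of 2 or more at 20 µM, a signal rise over negative controls twice the positive control's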
mIAP block = blocks mouse intestinal alkaline phosphatase; AID 2806; 0.2% of 330,000 active; inhibition, % at 10 µM; purified mouse IAP, CDP-Star luminescence, 30 min;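 active = inhibition of at least 40% at 10 µM in the primary screen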
hIAP activ = increases human intestinal alkaline phosphatase activity; P09923; purified human IAP, CDP-Star luminescence, 30 min; stronger effect = higher value; 1 = vehicle-only enzyme, 0 = enzyme-free background; activation factor at 10 µM; 0.16% of 330,000 active; AID 2524;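 active = activation factor of the enzyme at least 2-fold when tested at 20 µM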
mIAP inh conf = mouse IAP inhibition confirmation | purified mouse IAP, CDP-Star luminescence, 30 min | 4.7% of 11,000 active | shares compounds with mIAP block | inhibition, % at 10 µM;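 active = inhibition of at least 40% at 10 µM in either of the two replicates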
Of the large screens only hits and unclear results are named; the others gave an inactive call (follow-up assays come after a bar, where shown). An excerpt weighted towards active compounds, which were near 0.77% of everything screened.

COc1cccc(N2C(=O)NC(=O)/C(=C/c3ccc([N+](=O)[O-])s3)C2=O)c1	mIAP block 48 (no result: bIAP inhibitor, bIAP activator) | mIAP inh conf 51
CCN(CC)c1ccc(/C=C2\C(=O)NC(=O)N(CC3CCCO3)C2=O)cc1 (stereo not given)	none (no result: bIAP inhibitor)
O=C1NC(=O)N(Cc2ccco2)C(=O)/C1=C/c1ccc(-c2cccc([N+](=O)[O-])c2)o1	mIAP block 61 | mIAP inh conf 68
C=CCN1C(=O)NC(=O)/C(=C\c2ccc(-c3ccccc3[N+](=O)[O-])o2)C1=O	none
CCc1ccc(NC(=O)CCNC(=O)N2C[C@H]3C[C@@H](C2)c2cccc(=O)n2C3)cc1	none (no result: bIAP inhibitor, bIAP activator)
C[C@@H]1CCC2[C@@H](C)C(=O)O[C@@H]3OC4(C)CCC1[C@@]23OO4 (stereo not given in full)	none (no result: bIAP inhibitor, bIAP activator)
COc1ccc(N2C(=O)NC(=O)/C(=C\c3ccc([N+](=O)[O-])s3)C2=O)cc1	none
COc1ccccc1NC(=O)c1cn(CCC#N)nc1-c1cccc(Cl)c1	none (no result: bIAP inhibitor, bIAP activator)
Cc1ccc(N2C(=O)/C(=C/c3ccc(CN(CCC#N)S(C)(=O)=O)o3)C(=O)NC2=S)cc1	mIAP block 47 | mIAP inh conf 44
O=C(NC1CCCCC1)Oc1cc2oc(=O)sc2cc1Cl	mIAP block 61 (no result: bIAP inhibitor, bIAP activator) | mIAP inh conf 76
O=C1NC(=S)NC(=O)C1=Cc1ccc2c(c1)CCN2CCCCl	mIAP block 66 (no result: bIAP inhibitor, bIAP activator) | mIAP inh conf 73
CCN(CC)c1ccc(/C=C2/C(=O)NC(=O)N(Cc3ccco3)C2=O)cc1	mIAP block 61 | mIAP inh conf 46
CN(C)c1ccc(/C=C2/C(=O)NC(=O)N(Cc3ccco3)C2=O)cc1	mIAP block 48 | mIAP inh conf 48
